Measurements pooled from the literature.
Compare with care: the assays were run in different laboratories.
Target: G protein-coupled receptor kinase 4 (GRK4, Homo sapiens, UniProt P32298)

SMILES | observed | mode | technique | concentration | endpoint | value
O=c1[nH]c2ccccc2n1C1CCN(Cc2ccc(-c3[nH]c4cc5ncnc5cc4nc3-c3ccccc3)cc2)CC1 | cell-free assay | – | – | 0.5 µM | remaining signal | 104%
Cn1cc(-c2cccc(N3CCc4c(sc5c4CC(C)(C)C5)C3=O)c2CO)cc(Nc2ccncn2)c1=O | enzyme activity | inhibitor | – | 1 µM | inhibition | -4%
Cn1cncc1[C@@](O)(COc1ccc(C#N)cc1-c1ccc(OC(F)(F)F)cc1)c1ccc(C#N)cc1 | cell-free assay | – | competition with immobilised ligand | 1 µM | remaining binding | 56%
Nc1ncc(-c2nc(N3CCOCC3)nc(N3CCOCC3)n2)c(C(F)F)n1 | binding | – | competition with immobilised ligand | 10 µM | remaining binding | 74%
CC(C)(C)c1cc(C=C(C#N)C#N)cc(Br)c1O | enzyme activity | inhibitor | – | 0.5 µM | remaining activity | 101%
Cn1cc(-c2cc(F)cc(N3CCn4c(cc5c4CCCC5)C3=O)c2CO)cc(Nc2ccc(N3CCN(C4COC4)CC3)cn2)c1=O | enzyme activity | inhibitor | – | 0.1 µM | inhibition | 12%
N#CC1(c2ccccn2)CCN(Cc2cc(C(=O)O)c(=O)n3ccccc23)CC1 | cell-free assay | – | competition with immobilised ligand | 1 µM | remaining binding | 68%
Cc1nn(C)cc1-c1nc2c(N3CCN(Cc4ccc(Cl)cc4)CC3)c(Cl)cnc2[nH]1 | binding | – | competition with immobilised ligand | 1 µM | remaining binding | 41%
COc1ncccc1-c1cnn2ccc(N3CCN(C(=O)OC(C)C)CC3)nc12 | binding | – | competition with immobilised ligand | 1 µM | remaining binding | 70%
